Data as given in ChEMBL document CHEMBL1123012, “Ellipticine derivatives with an affinity to the estrogen receptor, an approach to develop intercalating drugs with a specific effect on the hormone-dependent breast cancer” (J Med Chem, 1985).

Assays:
[1] = tested on: Calf thymus DNA; test: Inhibitory concentration against ethidium bromide binding to DNA; assay type: nucleic-acid assay; conditions: Bos taurus
How it was run: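 Fluorometric competition with ethidium bromide bound to sonicated calf thymus DNA, 20 °C, 0.02 M sodium acetate pH 5.5. Final DNA 2.5 × 10^-6 M (base pairs), ethidium 5 × 10^-6 M; competitor added in portions. Excitation 546 nm, emission 590 nm. Bound ethidium per base pair plotted vs rf (competitor/DNA bp). rf50 taken at 50% displacement of bound ethidium.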

[2] = tested on: L1210; test: Lethal concentration required to reduce cloning efficiency of L1210 cell line to a factor of 0.37 after 24 hour exposure; assay type: cell-based; conditions: mouse, l1210, 24 h
[3] = tested on: L1210; test: The effective dose against L1210 cell growth; assay type: functional; conditions: Mus musculus, read-out: ED50 (the source's name)
How it was run: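 Exponentially growing L1210 cells (1 × 10^5/mL) in RPMI 1640 with 10% fetal calf serum, penicillin, streptomycin and 60 µM β-mercaptoethanol. Exposed to a range of drug concentrations in nonagitated suspension for 24 h at 37 °C, 5% CO2. Cells counted electronically; duplicate treated cultures compared with triplicate untreated controls. ED50 taken from percent inhibition plotted against log concentration.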

Structure (SMILES) | rf50 [1] | EC50 [3] | Co [2]
CCN(CC)CCOc1ccc(/C(=C(\Cl)c2ccccc2)c2ccccc2)cc1 | 20 | – | –
CCN(CC)CCOc1ccc(/C(=C(/Cl)c2ccccc2)c2ccccc2)cc1 | 20 | – | –
COc1ccc2[nH]c3c(C)c4cc[n+](CC(=O)NCCCCCNCCOc5ccc(/C(=C(/Cl)c6ccccc6)c6ccccc6)cc5)cc4c(C)c3c2c1 | 0.86 | – | –
Cc1c2cc[n+](CCNC(=O)CC3(C)CC[C@H]4[C@@H]5CCc6cc(O)ccc6[C@H]5CC[C@@]43C)cc2c(C)c2c1[nH]c1ccccc12.[Br-] (stereo partly specified) | 1.5 | 0.5 µM | 0.15 µM

Now from value to compound, other results behind:

rf50 [1] | EC50 [3] | Structure (SMILES) | Co [2]
0.7 | 5 µM | COc1ccc2[nH]c3c(C)c4cc[n+](CC(=O)N(CCCCCN)CCOc5ccc(/C(=C(/Cl)c6ccccc6)c6ccccc6)cc5)cc4c(C)c3c2c1.[Cl-] | 9 µM
0.32 | 4 µM | Cc1c2cc[n+](CC(=O)NCCCCCNCCOc3ccc(/C(=C(/Cl)c4ccccc4)c4ccccc4)cc3)cc2c(C)c2c1[nH]c1ccc(O)cc12.[Cl-] | > 10 µM
4.8 | 4 µM | Cc1c2cc[n+](CC(=O)NCCCCCN(CCOc3ccc(/C(=C(/Cl)c4ccccc4)c4ccccc4)cc3)C(=O)C[n+]3ccc4c(C)c5[nH]c6ccc(O)cc6c5c(C)c4c3)cc2c(C)c2c1[nH]c1ccc(O)cc12.[Cl-].[Cl-] | > 10 µM
10 | – | COc1ccc2[nH]c3c(C)c4cc[n+](CC(=O)NCCCCCN(CCOc5ccc(/C(=C(/Cl)c6ccccc6)c6ccccc6)cc5)C(=O)C[n+]5ccc6c(C)c7[nH]c8ccc(OC)cc8c7c(C)c6c5)cc4c(C)c3c2c1 | –
